Measurements from ChEMBL document CHEMBL4689842, “EUbOPEN Chemogenomics Library wave 1” (2021).

Experiments:
Format in all cases: toxicity, cell-based
Fibroblast = assay: Multiplex assay against human fibroblast
How it was run: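 On a CQ1 microscope at 37°C and 5% CO2, live cells were imaged after compound addition. They had been stained at seeding with Hoechst33342, BioTracker Green Microtubule Cytoskeleton Dye, MitoTracker Red and Annexin V Alexa Fluor 680. CellPathfinder machine-learning gating assigned cells to Hoechst high-intensity objects or normal cells, normal cells to healthy, pyknosed or fragmented nuclei, and pyknosed cells to mitotic or apoptotic. Tubulin, mitochondrial-mass and membrane-permeability phenotypes are per cents of healthy-nucleus cells.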

U2OS = assay: Incucyte cell viability with U2OS; conditions: human, 10 µM, compound concentration 10 uM; also: filed as whole numbers so only -1 and 0 and 1 occur
HEK-293T = assay: Incucyte cell viability with HEK293T; conditions: human, 10 µM, compound concentration 10 uM; also: filed as whole numbers so only -1 and 0 and 1 occur
[1] = 12 h, 1 µM, compound concentration 1 uM, replicate 1
[2] = 12 h, 1 µM, compound concentration 1 uM, replicate 2
[3] = 12 h, 10 µM, compound concentration 10 uM, replicate 1
[4] = 12 h, 10 µM, compound concentration 10 uM, replicate 2
[5] = 24 h, 1 µM, compound concentration 1 uM, replicate 1
[6] = 24 h, 1 µM, compound concentration 1 uM, replicate 2
[7] = 24 h, 10 µM, compound concentration 10 uM, replicate 1
[8] = 24 h, 10 µM, compound concentration 10 uM, replicate 2
[9] = 48 h, 1 µM, compound concentration 1 uM, replicate 1
[10] = 48 h, 1 µM, compound concentration 1 uM, replicate 2
[11] = 48 h, 10 µM, compound concentration 10 uM, replicate 1
[12] = 48 h, 10 µM, compound concentration 10 uM, replicate 2
[13] = 6 h, replicate number 1, timepoint 6 hours
[14] = 12 h, replicate number 1, timepoint 12 hours
[15] = 18 h, replicate number 1, timepoint 18 hours
[16] = 24 h, replicate number 1, timepoint 24 hours

Cl.NC[C@@H]1O[C@H](C23CC4CC(CC(C4)C2)C3)Cc2c1ccc(O)c2O
Population Apoptotic (%) (Fibroblast; [1]): 60% | Population Fragmented Nuclei (%) (Fibroblast; [1]): 28% | Population Healthy Nuclei (%) (Fibroblast; [1]): 51% | Population Hoechst High Intensity Objects (%) (Fibroblast; [1]): 12% | Population Membrane Permeable-Phenotype (%) (Fibroblast; [1]): 16% | Population Mitochondria Different-Phenotype (%) (Fibroblast; [1]): 1% | Population Mitotic Cells (%) (Fibroblast; [1]): 40% | Population Normal (%) (Fibroblast; [1]): 87% | Population Pyknosed Nuclei (%) (Fibroblast; [1]): 20% | Population Tubulin-Different-Phenotype (%) (Fibroblast; [1]): 24% | Total Cell Count (Fibroblast; [1]): 171 | Population Apoptotic (%) (Fibroblast; [2]): 0% | Population Fragmented Nuclei (%) (Fibroblast; [2]): 6% | Population Healthy Nuclei (%) (Fibroblast; [2]): 91% | Population Hoechst High Intensity Objects (%) (Fibroblast; [2]): 3% | Population Membrane Permeable-Phenotype (%) (Fibroblast; [2]): 2% | Population Mitochondria Different-Phenotype (%) (Fibroblast; [2]): 9% | Population Mitotic Cells (%) (Fibroblast; [2]): 100% | Population Normal (%) (Fibroblast; [2]): 96% | Population Pyknosed Nuclei (%) (Fibroblast; [2]): 2% | Population Tubulin-Different-Phenotype (%) (Fibroblast; [2]): 10% | Total Cell Count (Fibroblast; [2]): 95 | Population Apoptotic (%) (Fibroblast; [3]): 44% | Population Fragmented Nuclei (%) (Fibroblast; [3]): 29% | Population Healthy Nuclei (%) (Fibroblast; [3]): 42% | Population Hoechst High Intensity Objects (%) (Fibroblast; [3]): 15% | Population Membrane Permeable-Phenotype (%) (Fibroblast; [3]): 8% | Population Mitochondria Different-Phenotype (%) (Fibroblast; [3]): 9% | Population Mitotic Cells (%) (Fibroblast; [3]): 55% | Population Normal (%) (Fibroblast; [3]): 84% | Population Pyknosed Nuclei (%) (Fibroblast; [3]): 28% | Population Tubulin-Different-Phenotype (%) (Fibroblast; [3]): 46% | Total Cell Count (Fibroblast; [3]): 205 | Population Apoptotic (%) (Fibroblast; [4]): 52% | Population Fragmented Nuclei (%) (Fibroblast; [4]): 39% | Population Healthy Nuclei (%) (Fibroblast; [4]): 32% | Population Hoechst High Intensity Objects (%) (Fibroblast; [4]): 10% | Population Membrane Permeable-Phenotype (%) (Fibroblast; [4]): 9% | Population Mitochondria Different-Phenotype (%) (Fibroblast; [4]): 22% | Population Mitotic Cells (%) (Fibroblast; [4]): 47% | Population Normal (%) (Fibroblast; [4]): 89% | Population Pyknosed Nuclei (%) (Fibroblast; [4]): 27% | Population Tubulin-Different-Phenotype (%) (Fibroblast; [4]): 27% | Total Cell Count (Fibroblast; [4]): 76 | Population Apoptotic (%) (Fibroblast; [5]): 50% | Population Fragmented Nuclei (%) (Fibroblast; [5]): 32% | Population Healthy Nuclei (%) (Fibroblast; [5]): 55% | Population Hoechst High Intensity Objects (%) (Fibroblast; [5]): 14% | Population Membrane Permeable-Phenotype (%) (Fibroblast; [5]): 14% | Population Mitochondria Different-Phenotype (%) (Fibroblast; [5]): 0% | Population Mitotic Cells (%) (Fibroblast; [5]): 50% | Population Normal (%) (Fibroblast; [5]): 85% | Population Pyknosed Nuclei (%) (Fibroblast; [5]): 12% | Population Tubulin-Different-Phenotype (%) (Fibroblast; [5]): 26% | Total Cell Count (Fibroblast; [5]): 213 | Population Apoptotic (%) (Fibroblast; [6]): 42% | Population Fragmented Nuclei (%) (Fibroblast; [6]): 8% | Population Healthy Nuclei (%) (Fibroblast; [6]): 85% | Population Hoechst High Intensity Objects (%) (Fibroblast; [6]): 2% | Population Membrane Permeable-Phenotype (%) (Fibroblast; [6]): 5% | Population Mitochondria Different-Phenotype (%) (Fibroblast; [6]): 10% | Population Mitotic Cells (%) (Fibroblast; [6]): 57% | Population Normal (%) (Fibroblast; [6]): 97% | Population Pyknosed Nuclei (%) (Fibroblast; [6]): 6% | Population Tubulin-Different-Phenotype (%) (Fibroblast; [6]): 12% | Total Cell Count (Fibroblast; [6]): 114 | Population Apoptotic (%) (Fibroblast; [7]): 58% | Population Fragmented Nuclei (%) (Fibroblast; [7]): 17% | Population Healthy Nuclei (%) (Fibroblast; [7]): 52% | Population Hoechst High Intensity Objects (%) (Fibroblast; [7]): 29% | Population Membrane Permeable-Phenotype (%) (Fibroblast; [7]): 5% | Population Mitochondria Different-Phenotype (%) (Fibroblast; [7]): 16% | Population Mitotic Cells (%) (Fibroblast; [7]): 41% | Population Normal (%) (Fibroblast; [7]): 70% | Population Pyknosed Nuclei (%) (Fibroblast; [7]): 30% | Population Tubulin-Different-Phenotype (%) (Fibroblast; [7]): 50% | Total Cell Count (Fibroblast; [7]): 181 | Population Apoptotic (%) (Fibroblast; [8]): 92% | Population Fragmented Nuclei (%) (Fibroblast; [8]): 50% | Population Healthy Nuclei (%) (Fibroblast; [8]): 29% | Population Hoechst High Intensity Objects (%) (Fibroblast; [8]): 18% | Population Membrane Permeable-Phenotype (%) (Fibroblast; [8]): 26% | Population Mitochondria Different-Phenotype (%) (Fibroblast; [8]): 26% | Population Mitotic Cells (%) (Fibroblast; [8]): 7% | Population Normal (%) (Fibroblast; [8]): 81% | Population Pyknosed Nuclei (%) (Fibroblast; [8]): 20% | Population Tubulin-Different-Phenotype (%) (Fibroblast; [8]): 26% | Total Cell Count (Fibroblast; [8]): 80 | Population Apoptotic (%) (Fibroblast; [9]): 87% | Population Fragmented Nuclei (%) (Fibroblast; [9]): 36% | Population Healthy Nuclei (%) (Fibroblast; [9]): 59% | Population Hoechst High Intensity Objects (%) (Fibroblast; [9]): 11% | Population Membrane Permeable-Phenotype (%) (Fibroblast; [9]): 10% | Population Mitotic Cells (%) (Fibroblast; [9]): 12% | Population Normal (%) (Fibroblast; [9]): 88% | Population Pyknosed Nuclei (%) (Fibroblast; [9]): 4% | Population Tubulin-Different-Phenotype (%) (Fibroblast; [9]): 13% | Total Cell Count (Fibroblast; [9]): 212 | Population Apoptotic (%) (Fibroblast; [10]): 100% | Population Fragmented Nuclei (%) (Fibroblast; [10]): 21% | Population Healthy Nuclei (%) (Fibroblast; [10]): 77% | Population Hoechst High Intensity Objects (%) (Fibroblast; [10]): 10% | Population Membrane Permeable-Phenotype (%) (Fibroblast; [10]): 16% | Population Mitochondria Different-Phenotype (%) (Fibroblast; [10]): 0% | Population Mitotic Cells (%) (Fibroblast; [10]): 0% | Population Normal (%) (Fibroblast; [10]): 89% | Population Pyknosed Nuclei (%) (Fibroblast; [10]): 0% | Population Tubulin-Different-Phenotype (%) (Fibroblast; [10]): 21% | Total Cell Count (Fibroblast; [10]): 114 | Population Apoptotic (%) (Fibroblast; [11]): 66% | Population Fragmented Nuclei (%) (Fibroblast; [11]): 32% | Population Healthy Nuclei (%) (Fibroblast; [11]): 43% | Population Hoechst High Intensity Objects (%) (Fibroblast; [11]): 24% | Population Membrane Permeable-Phenotype (%) (Fibroblast; [11]): 50% | Population Mitochondria Different-Phenotype (%) (Fibroblast; [11]): 5% | Population Mitotic Cells (%) (Fibroblast; [11]): 33% | Population Normal (%) (Fibroblast; [11]): 75% | Population Pyknosed Nuclei (%) (Fibroblast; [11]): 23% | Population Tubulin-Different-Phenotype (%) (Fibroblast; [11]): 46% | Total Cell Count (Fibroblast; [11]): 169 | Population Apoptotic (%) (Fibroblast; [12]): 100% | Population Fragmented Nuclei (%) (Fibroblast; [12]): 50% | Population Healthy Nuclei (%) (Fibroblast; [12]): 48% | Population Hoechst High Intensity Objects (%) (Fibroblast; [12]): 17% | Population Membrane Permeable-Phenotype (%) (Fibroblast; [12]): 14% | Population Mitochondria Different-Phenotype (%) (Fibroblast; [12]): 1% | Population Mitotic Cells (%) (Fibroblast; [12]): 0% | Population Normal (%) (Fibroblast; [12]): 82% | Population Pyknosed Nuclei (%) (Fibroblast; [12]): 1% | Population Tubulin-Different-Phenotype (%) (Fibroblast; [12]): 43% | Total Cell Count (Fibroblast; [12]): 236 | Growth Rate (U2OS; [13]): 0 | Growth Rate (U2OS; [14]): 0 | Growth Rate (U2OS; [15]): 0 | Growth Rate (U2OS; [16]): 0 | Growth Rate (HEK-293T; 0 h, replicate number 2, timepoint 0 hours): 1 | Growth Rate (HEK-293T; [13]): 0 | Growth Rate (HEK-293T; [14]): 0 | Growth Rate (HEK-293T; [15]): 0 | Growth Rate (HEK-293T; [16]): 0
